This is an account of results in ChEMBL document CHEMBL1770150, “Synthesis, biological evaluation and molecular modeling studies of quinolonyl diketo acid derivatives: new structural insight into the HIV-1 integrase inhibition” (Eur J Med Chem, 2011).

Series [1] can be described thus: Selectivity index, ratio of CC50 for human TZM-bl cells to EC50 for HIV1 NL4-3. It is filed as toxicity, cell-based. To be noted: read-out: Ratio CC50/EC50. A digest of the protocol:
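Index was calculated as CC50/EC50, both determined in TZM-bl cells (WST-1 viability over 3 days; NL4-3 infection with β-galactosidase read-out).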

The subject of series [2] is Human immunodeficiency virus 1. The experiment in a line: Antiviral activity against HIV1 NL4-3 infected in human TZM-bl cells assessed as inhibition of Tat protein-induced transactivation after 48 hrs by beta galactosidase assay. The class given is functional, organism-based. To be noted: Human immunodeficiency virus 1, NL4-3, TZM-bl. A digest of the protocol: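 TZM-bl cells were grown in DMEM at 37 °C with 5% CO2 and plated at 5000 cells/well. After 48 h the medium was replaced with compound dilutions (0.00128 to 4). Cells were infected with NL4-3 (100 ng p24) 4 h later. At 48 h post-infection, cells were lysed in PBS with 0.1% NP-40 and 5 mM MgCl2. β-galactosidase was read with chlorophenol red-galactopyranoside. EC50 came from dose-response curves.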

Series [3] in a line: Cytotoxicity against human TZM-bl cells assessed as cell viability after 3 days by WST-1 assay. The class given is cell-based. A digest of the protocol:
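TZM-bl cells were seeded at 5000/well, and compound dilutions (100 to 0.032) were added 2 h later. Cells and compound were held 3 days at 37 °C in growth medium. Viability was measured by WST-1 cleavage, absorbance at […]. Cytotoxicity is the percent reduction in viable cells relative to drug-free control cultures.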
For orientation: Tetrazolium dyes change colour on reduction, which living cells bring about.

Series [4] concerns the target T1, Human immunodeficiency virus type 1 integrase (Human immunodeficiency virus 1, UniProt Q7ZJM1). The experiment in a line: Inhibition of HIV1 integrase strand transfer activity after 1 hr by gel based assay in presence of magnesium. A digest of the protocol: (§1)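 Buffer was 20 mM HEPES pH 7.5, 1 mM DTT, 10 mM MgCl2 and 10% DMSO, for 1 h at 37 °C. DNA was precipitated, phenol/chloroform-extracted and analysed on gel. IC50 was fitted from percent inhibition versus concentration, from duplicate experiments.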

For series [5], the target named is T1, Human immunodeficiency virus type 1 integrase. The experiment in a line: Inhibition of HIV1 integrase 3' processing activity after 1 hr by gel based assay in presence of magnesium. A digest of the protocol: as §1

Broadly, the EC50 is the concentration at which the effect is half-maximal. A word on the CC50: it is the concentration at which the toxic effect on the cells reaches its halfway point. One may read the IC50 as the concentration at which inhibition is half-maximal.

The structures appear in SMILES notation.

T1 sequence (Q7ZJM1 whole entry): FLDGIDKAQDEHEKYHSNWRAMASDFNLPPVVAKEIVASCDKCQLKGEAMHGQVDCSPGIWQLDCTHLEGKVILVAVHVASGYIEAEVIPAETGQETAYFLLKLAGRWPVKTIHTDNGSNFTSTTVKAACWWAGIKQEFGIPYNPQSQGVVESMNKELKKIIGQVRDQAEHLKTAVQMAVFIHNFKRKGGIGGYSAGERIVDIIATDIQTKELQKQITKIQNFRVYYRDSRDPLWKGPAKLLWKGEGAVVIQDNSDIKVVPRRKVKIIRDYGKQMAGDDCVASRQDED

As to `CCOC(=O)/C(O)=C/C(=O)c1cn(Cc2ccc(F)cc2)c2ccc(OCc3ccc(F)cc3)cc2c1=O`, the selectivity ratio in series [1] was determined as 77. Further, in series [2], the concentration giving a half-maximal response (EC50) worked out at 13 µM. Further, the CC50 at 72 h in series [3] is over 1000 µM. The IC50 in series [4] and in series [5] was over 300 µM in each case.

For `O=C(O)/C(O)=C/C(=O)c1cn(Cc2ccc(F)cc2)c2ccc(OCc3ccc(F)cc3)cc2c1=O`, the selectivity ratio in series [1] turned out to be 1000. In addition, the EC50 in series [2] is 1 µM. Moreover, the CC50 at 72 h in series [3] is over 1000 µM. The IC50 in series [4] is 0.05 µM; in series [5], 3 µM.

Regarding `CCOC(=O)/C=C/c1ccc2c(c1)c(=O)c(C(=O)/C=C(\O)C(=O)OCC)cn2Cc1ccc(F)cc1`, the selectivity ratio in series [1] came out at 7. For the same compound, the EC50 in series [2] was over 140 µM. For the same compound, the CC50 at 72 h in series [3] was over 1000 µM. Also, the IC50 in series [4] and in series [5] was over 300 µM throughout.

For the compound `O=C(O)/C=C/c1ccc2c(c1)c(=O)c(C(=O)/C=C(\O)C(=O)O)cn2Cc1ccc(F)cc1`, in series [1], the selectivity ratio was determined as 200. Also, the EC50 in series [2] was 5 µM. For the same compound, the CC50 at 72 h in series [3] is over 1000 µM. The 50% inhibitory concentration (IC50) in series [4] turned out to be 0.03 µM; in series [5] it was 8 µM.

Turning to `O=C(O)/C(O)=C/C(=O)c1cn(Cc2ccc(F)cc2)c2ccc(Br)cc2c1=O`, the selectivity ratio in series [1] came out at 250. Besides, in series [2], the EC50 amounted to 4 µM. Further, the CC50 at 72 h in series [3] was over 1000 µM. The figures for the IC50 in series [4] and in series [5] were 0.03 µM and 1.6 µM, respectively.
